Source: ChEMBL document CHEMBL3864188, “Polyamine Conjugation as a Promising Strategy To Target Amyloid Aggregation in the Framework of Alzheimer's Disease” (ACS Med Chem Lett, 2016)
The source made the active and inactive calls. No cut-off for these calls is given here.

Assays:
[1] = biological target: Amyloid-beta precursor protein (Homo sapiens) (UniProt P05067); test: Inhibition of amyloid beta (1 to 42) (unknown origin) self-aggregation assessed as residual amyloid beta 42 monomer level at 10 uM after 24 hrs by ESI-IT-MS analysis
Sequence of Amyloid-beta precursor protein (Homo sapiens) (P05067 whole entry): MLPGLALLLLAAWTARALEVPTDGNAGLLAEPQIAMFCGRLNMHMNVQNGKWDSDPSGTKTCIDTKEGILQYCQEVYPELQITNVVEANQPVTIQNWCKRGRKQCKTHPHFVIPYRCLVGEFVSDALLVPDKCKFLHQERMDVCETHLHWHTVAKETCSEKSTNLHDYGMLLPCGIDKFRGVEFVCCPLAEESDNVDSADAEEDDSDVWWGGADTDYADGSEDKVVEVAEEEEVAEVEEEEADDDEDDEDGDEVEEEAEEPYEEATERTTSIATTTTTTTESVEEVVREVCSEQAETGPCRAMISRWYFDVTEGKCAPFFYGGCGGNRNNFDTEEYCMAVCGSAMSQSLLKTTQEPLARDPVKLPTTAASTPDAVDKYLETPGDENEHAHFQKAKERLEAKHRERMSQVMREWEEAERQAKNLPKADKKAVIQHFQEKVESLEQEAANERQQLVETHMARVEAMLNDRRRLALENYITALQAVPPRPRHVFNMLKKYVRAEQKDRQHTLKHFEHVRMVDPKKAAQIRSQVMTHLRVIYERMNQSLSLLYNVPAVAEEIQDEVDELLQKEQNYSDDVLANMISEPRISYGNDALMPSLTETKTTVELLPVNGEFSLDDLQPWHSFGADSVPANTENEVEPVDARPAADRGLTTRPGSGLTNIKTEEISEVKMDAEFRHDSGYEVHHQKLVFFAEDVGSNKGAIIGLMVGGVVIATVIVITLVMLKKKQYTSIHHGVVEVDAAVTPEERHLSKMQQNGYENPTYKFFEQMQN
Outline: (§1)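 Aβ42 incubated 24 h at 30 °C with or without inhibitor; monomer (Aβ42m) and oxidized monomer (Aβ42m Ox) quantified by mass spectrometry with reserpine as internal standard. Residual monomer expressed versus t0 control; oxidized monomer expressed as fold over 24 h control. Test levels 2, 10 and 50 μM.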

[2] = biological target: Amyloid-beta precursor protein (Homo sapiens) (UniProt P05067); test: Inhibition of amyloid beta (1 to 42) (unknown origin) self-aggregation assessed as residual amyloid beta 42 monomer level at 50 uM after 24 hrs by ESI-IT-MS analysis; outline: as §1
[3] = biological target: Amyloid-beta precursor protein (Homo sapiens) (UniProt P05067); test: Inhibition of amyloid beta (1 to 42) (unknown origin) self-aggregation at 50 uM after 24 hrs by ESI-IT-MS analysis; outline: as §1
[4] = biological target: Amyloid-beta precursor protein (Homo sapiens) (UniProt P05067); test: Inhibition of amyloid beta (1 to 42) (unknown origin) self-aggregation assessed as increase in oxidized amyloid beta 42 monomer level at 50 uM after 24 hrs by ESI-IT-MS analysis relative to control; outline: as §1
Rattus norvegicus = organism: Rattus norvegicus; test: Neurotoxicity in rat mixed cortical neurons assessed as neuronal cell death up to 50 uM after 48 hrs by trypan blue dye based phase contrast microscopic analysis; type: toxicity, organism-based; details: cortical neurone
Outline: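 Mixed rat cortical cell cultures exposed to compound at 0.25−50 μM for 48 h; dead neurons stained with Trypan blue and counted microscopically to quantify neuronal damage.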

[5] = biological target: Amyloid-beta precursor protein (Homo sapiens) (UniProt P05067); test: Inhibition of amyloid beta (1 to 42) (unknown origin) self-aggregation assessed as increase in oxidized amyloid beta 42 monomer level after 24 hrs by ESI-IT-MS analysis; outline: as §1
[6] = biological target: Amyloid-beta precursor protein (Homo sapiens) (UniProt P05067); test: Inhibition of amyloid beta (1 to 42) (unknown origin) self-aggregation at 10 uM after 24 hrs by ESI-IT-MS analysis; outline: as §1
T67 [7] = test: Antioxidant activity in human T67 cells assessed as decrease in TBHP-induced ROS generation at 10 uM pretreated for 4 hrs followed by TBPH addition for 30 mins by DCFDA dye based fluorescence assay; type: functional, cell-based
T67 [8] = test: Pro-oxidant activity in human T67 cells assessed as induction of mitochondrial ROS generation after 4 hrs by MitoSOX Red probe based fluorescence assay; type: functional, cell-based
Outline: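 T67 cells treated 4 h with compound at 1–10 μM; mitochondrial superoxide read by MitoSOX Red fluorescence. Antimycin A (10 μM) as positive control. n = 8; one-way ANOVA with Dunnett's test versus untreated control.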

[9] = biological target: Amyloid-beta precursor protein (Homo sapiens) (UniProt P05067); test: Inhibition of amyloid beta (1 to 42) (unknown origin) self-aggregation assessed as residual amyloid beta 42 monomer level at 2 uM after 24 hrs by ESI-IT-MS analysis; outline: as §1
[10] = biological target: Amyloid-beta precursor protein (Homo sapiens) (UniProt P05067); test: Inhibition of amyloid beta (1 to 42) (unknown origin) self-aggregation at 2 uM after 24 hrs by ESI-IT-MS analysis; outline: as §1
[11] = biological target: Amyloid-beta precursor protein (Homo sapiens) (UniProt P05067); test: Inhibition of amyloid beta (1 to 42) (unknown origin) self-aggregation assessed as increase in oxidized amyloid beta 42 monomer level at 2 uM after 24 hrs by ESI-IT-MS analysis relative to control; outline: as §1
[12] = biological target: Amyloid-beta precursor protein (Homo sapiens) (UniProt P05067); test: Inhibition of amyloid beta (1 to 42) (unknown origin) self-aggregation assessed as increase in oxidized amyloid beta 42 monomer level at 10 uM after 24 hrs by ESI-IT-MS analysis relative to control; outline: as §1
[13] = biological target: Amyloid-beta precursor protein (Homo sapiens) (UniProt P05067); test: Neuroprotective activity against amyloid beta (1 to 42) (unknown origin)-induced neuronal cell death in rat mixed cortical neurons assessed as number of dead neurons at 5 uM incubated for 72 hrs by trypan blue dye based phase contrast microscopic analysis (reference value: 71.7 +/- 3.1)
Outline: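 100 μM Aβ42 preincubated 72 h alone or with 5-fold molar excess of inhibitor, then added to rat mixed cortical cultures for a further 72 h (final inhibitor 5 μM). Dead neurons stained with Trypan blue, counted in three random microscopic fields/well; means ± SEM of nine determinations.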

neuronal = test: Neuroprotective activity against human amyloid beta (1 to 42)-induced neuronal cell death in rat mixed cortical neurons assessed as decrease in number of dead neurons up to 25 uM incubated for 72 hrs by trypan blue dye based phase contrast microscopic analysis
Outline: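 Rat mixed cortical cultures exposed to Aβ42 oligomers preformed by 72 h incubation, with compound added separately; 72 h exposure. Trypan blue–stained dead neurons counted in three random fields/well; means ± SEM of nine determinations.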

`Cl.O=C1/C(=C/c2ccc(O)c(O)c2)CNC/C1=C\c1ccc(O)c(O)c1` gave an Activity [1] of 20.5%, an Activity [2] of 61.9% and an inhibition [3] of 54.1%. The fold change (FC) [4] was 2.56, the Activity (Rattus norvegicus) was “Non-Toxic” and the inhibition [5] was “Dose-dependent effect”.

In the case of `COc1ccc(/C=C2/CN(C(=O)CCC(=O)NCCCNCCCCNCCCN)C/C(=C\c3ccc(OC)c(OC)c3)C2=O)cc1OC`, the inhibition [6] is reported as < 10%.

For `COc1cc(/C=C2\CN(C(=O)CCC(=O)NCCCNCCCCNCCCN)C/C(=C\c3ccc(O)c(OC)c3)C2=O)ccc1O`, the inhibition [6] was < 10% and the Activity (T67 [7]) was “Active”.

`NCCCNCCCCNCCCNC(=O)CCC(=O)N1C/C(=C\c2ccc(O)cc2)C(=O)/C(=C/c2ccc(O)cc2)C1` was tested, and the inhibition [6] was < 10% and the Activity (T67 [8]) was “Dose-dependent effect”.

For `NCCCNCCCCNCCCNC(=O)CCC(=O)N1C/C(=C\c2ccccc2)C(=O)/C(=C/c2ccccc2)C1`, the inhibition [6] was < 10%.

Molecule `NCCCNCCCCNCCCNC(=O)CCC(=O)N1C/C(=C/c2ccc(O)c(O)c2)C(=O)/C(=C/c2ccc(O)c(O)c2)C1.O=C(O)C(F)(F)F` has an Activity [1] of 53%, an Activity [9] of 27% and an inhibition [10] of 12%. It also gave a fold change (FC) [4] of 2.79, a fold change (FC) [11] of 1.46 and a fold change (FC) [12] of 2.14. For the same molecule, the Activity (T67 [8]) was “Dose-dependent effect”, the Activity (Rattus norvegicus) was “Non-Toxic” and the Activity [13] was 46.5. The Activity (neuronal) was “Active” and the inhibition [5] was “Dose-dependent effect”.

`NCCCNCCCCNCCCNC(=O)CCC(=O)N1C/C(=C/c2cccc(O)c2)C(=O)/C(=C/c2cccc(O)c2)C1` was tested, and the inhibition [6] was < 10%.
